# Assay results as given in publication PMC9621298 (Journal of Enzyme Inhibition and Medicinal Chemistry, 2022).
# Entries after “also recorded” stand apart in the source; their conditions may differ.
# What was measured:
# AIMP2-DX2 [1] = biological target: T1, AIMP2-DX2 (Homo sapiens, UniProt Q13155); assay: Screening: luminescence of luciferase-tagged AIMP2-DX2 in A549 cells; assay type: cell-based; conditions: 4 µM, 24 h
# T1 sequence (Q13155 1-251 isoform Q13155-2): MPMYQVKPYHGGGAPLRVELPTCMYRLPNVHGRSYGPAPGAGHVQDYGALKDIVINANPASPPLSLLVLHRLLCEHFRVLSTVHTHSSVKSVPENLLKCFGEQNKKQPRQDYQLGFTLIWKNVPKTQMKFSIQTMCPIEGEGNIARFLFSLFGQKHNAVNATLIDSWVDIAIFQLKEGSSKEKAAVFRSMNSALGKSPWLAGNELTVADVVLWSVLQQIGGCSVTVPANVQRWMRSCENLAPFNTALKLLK
# Siah1-knockdowned cells = assay: MTT cell viability assay with Siah1 knockdown by si-RNA; assay type: cell-based; conditions: Figure 7(A)
# Procedure, shortened: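 Cells were knocked down for Siah1 with specific si-RNA and then treated with test compound. Viability was read by MTT: 96 h in serum-free medium, MTT for 1.5 h at 37 °C, formazan in DMSO, absorbance at 560 nm. Siah1 and AIMP2-DX2 protein levels were checked by immunoblotting. Three independent repeats.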
# AIMP2 = biological target: T2, AIMP2 (Homo sapiens, UniProt Q13155); assay: Western blotting of AIMP2 level; assay type: cell-based; conditions: selectivity versus AIMP2-DX2
# T2 sequence (Q13155 1-320): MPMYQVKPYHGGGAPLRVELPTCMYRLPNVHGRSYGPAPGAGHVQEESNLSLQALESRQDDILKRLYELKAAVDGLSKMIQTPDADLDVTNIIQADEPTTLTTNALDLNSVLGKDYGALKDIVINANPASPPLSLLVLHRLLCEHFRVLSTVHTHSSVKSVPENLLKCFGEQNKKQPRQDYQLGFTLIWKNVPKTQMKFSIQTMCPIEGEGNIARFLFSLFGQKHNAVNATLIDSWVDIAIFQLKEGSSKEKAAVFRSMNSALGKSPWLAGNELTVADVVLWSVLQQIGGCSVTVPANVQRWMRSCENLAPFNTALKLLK
# AIMP2-DX2 [2] = biological target: T1, AIMP2-DX2; assay: Western blotting of AIMP2-DX2 protein level; assay type: cell-based; conditions: Figure 6(A)
# [3] = biological target: T3, binding of Siah1 to AIMP2-DX2 (Homo sapiens, UniProt Q13155+Q8IUQ4); assay: Immunoprecipitation assay: cellular binding of AIMP2-DX2 and Siah1; assay type: cell-based; conditions: Figure 5(A)
# T3 sequence (Q13155 1-251 isoform Q13155-2): T1 sequence (Q13155 1-251 isoform Q13155-2)
# T3 sequence (Q8IUQ4 1-282): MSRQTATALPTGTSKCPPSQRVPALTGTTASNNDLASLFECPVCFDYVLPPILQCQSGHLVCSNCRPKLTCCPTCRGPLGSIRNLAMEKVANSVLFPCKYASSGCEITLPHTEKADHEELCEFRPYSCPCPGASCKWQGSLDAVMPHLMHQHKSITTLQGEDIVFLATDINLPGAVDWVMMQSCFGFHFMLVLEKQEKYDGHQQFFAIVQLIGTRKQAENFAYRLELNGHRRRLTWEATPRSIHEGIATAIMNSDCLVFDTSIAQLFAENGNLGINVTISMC
# AIMP2-DX2 [4] = biological target: T1, AIMP2-DX2; assay: Ubiquitination assay in 293 T cells expressing strep-tagged AIMP2-DX2; assay type: cell-based; conditions: 293 T cells expressing strep-AIMP2-DX2, with MG132
# Procedure, shortened: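 293 T cells were grown in DMEM with 10% FBS at 37 °C in 5% CO2 and expressed strep-tagged AIMP2-DX2 from the pEXPR-IBA5 vector. AIMP2-DX2 was pulled down on strep-tactin, run on SDS-PAGE and immunoblotted, including with anti-ubiquitin.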
# [5] = biological target: T4, binding of Siah1 and AIMP2-DX2 (Homo sapiens, UniProt Q13155+Q8IUQ4); assay: In vitro pull-down assay: binding of Siah1 and AIMP2-DX2; conditions: Figure 5(B)
# T4 sequence (Q13155 1-251 isoform Q13155-2): T1 sequence (Q13155 1-251 isoform Q13155-2)
# T4 sequence (Q8IUQ4 1-282): T3 sequence (Q8IUQ4 1-282)
# Procedure, shortened: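 Direct binding of the two proteins was tested in vitro by GST pull-down with test compound present. An empty-vector control was included. GST proteins were detected by Coomassie staining.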
# Siah1 [6] = biological target: T5, Siah1 (Homo sapiens, UniProt Q8IUQ4); assay: In vitro pull-down assay with biotin-attached E3 ligase ligands; conditions: tested as biotin-attached 5 and 6; no binding to AIMP2-DX2
# T5 sequence (Q8IUQ4 1-282): T3 sequence (Q8IUQ4 1-282)
# Siah1 [7] = biological target: T5, Siah1; assay: Surface plasmon resonance; assay type: binding; conditions: details are not reported
compound,measurement,setting,value
"O=C1CCC(N2C(=O)c3cccc(NC(=O)CCOCCOCCOCCOCCOCCOCc4cn(Cc5ccc(S(=O)(=O)N[C@@H](Cc6c[nH]c7ccccc67)C(=O)Nc6ccc(N7CCOCC7)cc6)cc5)nn4)c3C2=O)C(=O)N1 (stereo partly drawn) [Compound 23, 1–(1-(4-(N-((S)-3-(1H-Indol-3-yl)-1-((4-morpholinophenyl)amino)-1-oxopropan-2-yl)sulfamoyl)benzyl)-1H-1,2,3-triazol-4-yl)-N-(2–(2,6-dioxopiperidin-3-yl)-1,3-dioxoisoindolin-4-yl)-2,5,8,11,14,17-hexaoxaicosan-20-amide]",inhibitory activity on AIMP2-DX2 (in words),AIMP2-DX2 [1],very poor inhibitory activities
"O=C1CCC(N2C(=O)c3cccc(OCCOCCOCCOCCOCCOCc4cn(Cc5ccc(S(=O)(=O)N[C@@H](Cc6c[nH]c7ccccc67)C(=O)Nc6ccc(N7CCOCC7)cc6)cc5)nn4)c3C2=O)C(=O)N1 (stereo partly drawn) [Compound 16, (2S)-2-((4-((4–(16-((2–(2,6-dioxopiperidin-3-yl)-1,3-Dioxoisoindolin-4-yl)oxy)-2,5,8,11,14-pentaoxahexadecyl)-1H-1,2,3-triazol-1-yl)methyl)phenyl)sulfonamido)-3-(1H-indol-3-yl)-N-(4-morpholinophenyl)propanamide]",inhibitory activity on AIMP2-DX2 (in words),AIMP2-DX2 [1],very poor inhibitory activities
"Cc1ccc(S(=O)(=O)N[C@@H](Cc2c[nH]c3ccccc23)C(=O)Nc2ccc(N3CCN(C(=O)CCOCCNc4cccc5c4C(=O)N(C4CCC(=O)NC4=O)C5=O)CC3)cc2)cc1 (stereo partly drawn) [Compound 45, (2S)-N-(4–(4-(3–(2-((2–(2,6-Dioxopiperidin-3-yl)-1,3-dioxoisoindolin-4-yl)amino)ethoxy)propanoyl)piperazin-1-yl)phenyl)-3-(1H-indol-3-yl)-2-((4-methylphenyl)sulfonamido)propanamide]",cell viability,Siah1-knockdowned cells; Siah1 knocked down using specific si-RNA,no significant difference in cell viability
same,cell viability,Siah1-knockdowned cells; Siah1 not knocked down,efficiently reduced cell viability
same,effect on AIMP2,AIMP2,without any effect on AIMP2
same,level of AIMP2-DX2 protein,AIMP2-DX2 [2],specifically decreased
same,endogenous binding of Siah1 to AIMP2-DX2 (immunoprecipitation),[3],enhances the endogenous binding of Siah1 to AIMP2-DX2 in a dose-dependent manner
same,ubiquitination of AIMP2-DX2,AIMP2-DX2 [4],induced
same,binding of Siah1 and AIMP2-DX2 (in vitro pull-down),[5],direct effect on binding of two proteins
"O=C1CCC(N2C(=O)c3cccc(NC(=O)COCCOCCOCCOCCOCCNC(=O)c4ccc(S(=O)(=O)N[C@@H](Cc5c[nH]c6ccccc56)C(=O)Nc5ccc(N6CCOCC6)cc5)cc4)c3C2=O)C(=O)N1 (stereo partly drawn) [Compound 31, 4-(N-((S)-3-(1H-Indol-3-yl)-1-((4-morpholinophenyl)amino)-1-oxopropan-2-yl)sulfamoyl)-N-(17-((2–(2,6-dioxopiperidin-3-yl)-1,3-dioxoisoindolin-4-yl)amino)-17-oxo-3,6,9,12,15-pentaoxaheptadecyl)benzamide]",inhibitory activity on AIMP2-DX2 (in words),AIMP2-DX2 [1],very poor inhibitory activities
"O=C1CCC(N2C(=O)c3cccc(NC(=O)CCOCCOCCOCCOCc4cn(Cc5ccc(S(=O)(=O)N[C@@H](Cc6c[nH]c7ccccc67)C(=O)Nc6ccc(N7CCOCC7)cc6)cc5)nn4)c3C2=O)C(=O)N1 (stereo partly drawn) [Compound 21, 1–(1-(4-(N-((S)-3-(1H-Indol-3-yl)-1-((4-morpholinophenyl)amino)-1-oxopropan-2-yl)sulfamoyl)benzyl)-1H-1,2,3-triazol-4-yl)-N-(2–(2,6-dioxopiperidin-3-yl)-1,3-dioxoisoindolin-4-yl)-2,5,8,11-tetraoxatetradecan-14-amide]",inhibitory activity on AIMP2-DX2 (in words),AIMP2-DX2 [1],very poor inhibitory activities
"Nc1cccc2c1C(=O)N(C1CCC(=O)NC1=O)C2=O (centres unmarked) [Compound 4, pomalidomide]",binding to Siah1 (in vitro pull-down),Siah1 [6],specifically bind to Siah1
same,binding affinity with Siah1 (SPR),Siah1 [7],most favourable; also recorded: some degree of binding affinity
"O=C1CCC(N2C(=O)c3cccc(NC(=O)CCOCCOCCOCCOCCOCc4cn(Cc5ccc(S(=O)(=O)N[C@@H](Cc6c[nH]c7ccccc67)C(=O)Nc6ccc(N7CCOCC7)cc6)cc5)nn4)c3C2=O)C(=O)N1 (stereo partly drawn) [Compound 22, 1–(1-(4-(N-((S)-3-(1H-Indol-3-yl)-1-((4-morpholinophenyl)amino)-1-oxopropan-2-yl)sulfamoyl)benzyl)-1H-1,2,3-triazol-4-yl)-N-(2–(2,6-dioxopiperidin-3-yl)-1,3-dioxoisoindolin-4-yl)-2,5,8,11,14-pentaoxaheptadecan-17-amide]",inhibitory activity on AIMP2-DX2 (in words),AIMP2-DX2 [1],very poor inhibitory activities
